This note sets out measurements from ChEMBL document CHEMBL1949636, “Optimization of phenylacetic acid derivatives for balanced CRTH2 and DP dual antagonists” (Bioorg Med Chem Lett, 2012).

The target in experiment [1] is T1, Prostaglandin D2 receptor 2 (Homo sapiens, UniProt Q9Y5Y4).
T1 sequence (Q9Y5Y4 whole entry): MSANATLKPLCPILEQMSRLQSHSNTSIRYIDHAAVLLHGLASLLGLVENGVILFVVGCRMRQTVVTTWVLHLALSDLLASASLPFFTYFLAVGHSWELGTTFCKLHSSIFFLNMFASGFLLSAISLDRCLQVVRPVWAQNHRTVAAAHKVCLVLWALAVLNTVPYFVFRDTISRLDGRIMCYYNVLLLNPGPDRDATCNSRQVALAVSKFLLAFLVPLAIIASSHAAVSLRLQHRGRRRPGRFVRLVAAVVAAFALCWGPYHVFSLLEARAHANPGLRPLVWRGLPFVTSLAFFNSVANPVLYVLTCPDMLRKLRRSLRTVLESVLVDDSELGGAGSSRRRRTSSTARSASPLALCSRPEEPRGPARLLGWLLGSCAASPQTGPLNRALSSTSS
Kind of experiment: Displacement of [3H]PGD2 from human CRTH2 receptor expressed in HEK293 cells by scintillation counting in presence of 0.5% BSA. Type of experiment: cell-based. An outline of the steps: (§1)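 Radioligand binding to intact HEK 293 cells stably expressing human CRTH2 or DP. Cells incubated with [3H]-PGD2 and increasing compound concentrations in binding buffer containing 0.5% BSA. After washing, bound [3H]-PGD2 counted by scintillation. […] Mean of three experiments; standard deviation 30%.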
(In general: Displacement assays read how much labelled ligand stays bound in the presence of the test substance.)

Experiment [2] deals with T2, Prostaglandin D2 receptor (Homo sapiens, UniProt Q13258).
T2 sequence (Q13258 whole entry): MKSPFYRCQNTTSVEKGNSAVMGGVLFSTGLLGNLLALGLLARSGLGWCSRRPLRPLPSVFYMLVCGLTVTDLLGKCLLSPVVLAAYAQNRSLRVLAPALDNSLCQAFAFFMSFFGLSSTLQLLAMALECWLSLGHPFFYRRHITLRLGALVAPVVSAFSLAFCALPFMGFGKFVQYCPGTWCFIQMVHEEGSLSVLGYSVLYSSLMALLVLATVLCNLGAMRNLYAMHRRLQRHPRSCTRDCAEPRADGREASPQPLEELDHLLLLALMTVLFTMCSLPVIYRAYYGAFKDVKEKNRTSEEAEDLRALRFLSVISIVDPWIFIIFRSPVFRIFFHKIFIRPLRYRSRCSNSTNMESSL
The experiment is described as follows: Displacement of [3H]PGD2 from human DP receptor expressed in HEK293 cells by scintillation counting in presence of 0.5% BSA. Type of experiment: cell-based. An outline of the steps:
as §1

For experiment [3], the target named is T1, Prostaglandin D2 receptor 2. The experiment is described as follows: Displacement of [3H]PGD2 from human CRTH2 receptor expressed in HEK293 cells by scintillation counting in presence of 50% plasma. Type of experiment: cell-based. The method in brief: (§2)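 Whole-cell [3H]-PGD2 binding on HEK 293 cells stably expressing human CRTH2 or DP, run in binding buffer containing 50% human plasma. Test compound added at increasing concentrations. Cells washed, and remaining bound radioligand measured by scintillation counting. Mean of three experiments; standard deviation 30%.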

The target of experiment [4] is T3, Prostaglandin D2 receptor 2 (Homo sapiens) (UniProt Q9Y5Y4).
T3 sequence (whole entry): T1 sequence (Q9Y5Y4 whole entry)
The experiment is described as follows: Antagonist activity at CRTH2 receptor in human eosinophol assessed as inhibition of PGD2-induced eosinophol shape change preincubated for 10 mins prior PGD2 stimulation measured after 10 mins by FACS flow cytometry. The class given is functional. The method in brief: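 Granulocytes enriched from normal donor peripheral blood by density-gradient centrifugation; erythrocytes removed by ACK lysis. Cells pre-incubated 10 min at room temperature with antagonist or vehicle (0.05% DMSO), then stimulated with PGD2 (600–0.003 nM, 1:3 dilution) 10 min at 37 °C. Fixed in 1% final paraformaldehyde. Eosinophils gated as FL2-positive; geometric mean forward scatter used to derive IC50.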
(In general: In flow cytometry, cells or beads pass a laser one at a time.)

The target in experiment [5] is T4, Prostaglandin D2 receptor (Homo sapiens) (UniProt Q13258).
T4 sequence (whole entry): T2 sequence (Q13258 whole entry)
Kind of experiment: Antagonist activity at DP receptor in PGD2-stimulated human platelets in 80% whole blood assessed as inhibition of IBMX-stimulated cAMP production preincubated for 30 mins prior PGD2 stimulation measured after 60 mins by immunoassay. Type of experiment: functional, tissue-based. An outline of the steps: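 IBMX added to human whole blood at 1 mM final. Treated blood incubated with antagonist 30 min at 37 °C, then transferred to PGD2 at various concentrations for 60 min at 37 °C. Blood lysed and cAMP measured by direct immunoassay. PGD2-stimulated cAMP curves fitted with a Hill model.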

Experiment [6] has as its target T2, Prostaglandin D2 receptor. The experiment is described as follows: Displacement of [3H]PGD2 from human DP receptor expressed in HEK293 cells by scintillation counting in presence of 50% plasma. The class given is cell-based. An outline of the steps:
as §2

Where only a bound is given, the exact number is not on record here.

The IC50 is the point on the concentration scale where inhibition reaches its midpoint. Regarding `CCCCNC(=O)c1ccc(Oc2ccc(CC(=O)O)cn2)c(NS(=O)(=O)c2ccc(Cl)cc2Cl)c1`, the concentration for half-maximal inhibition (IC50) in experiment [1] is 310 nM; in experiment [2], 480 nM.
Broadly, the Kb is the affinity of an antagonist, worked out from how it opposes an agonist. As for `CCCc1nc(-c2ccc(Oc3ccc(CC(=O)O)cc3OC)c(NS(=O)(=O)c3ccc(Cl)cc3Cl)c2)c[nH]1`, the half-maximal inhibitory concentration (IC50) in experiment [3] is 20 nM; in experiment [1], 2 nM; in experiment [2], 10 nM; in experiment [6], 110 nM. Further, the Kb in experiment [4] was 0.18 nM; in experiment [5], 50 nM.
As to `CCc1noc(-c2ccc(Oc3ccc(CC(=O)O)cc3OC)c(NS(=O)(=O)c3ccc(Cl)cc3Cl)c2)n1`, the IC50 in experiment [1] is 770 nM; in experiment [2], 23 nM.
For the molecule `CCc1nc(-c2ccc(Oc3ccc(CC(=O)O)cc3OC)c(NS(=O)(=O)c3ccc(Cl)cc3Cl)c2)n[nH]1`, the IC50 turned out to be 6 nM in experiment [1] and 15 nM in experiment [2].
On to `CCCCNC(=O)c1ccc(Oc2ccc3c(ccn3CC(=O)O)c2)c(NS(=O)(=O)c2ccc(Cl)cc2Cl)c1`, for which the figures for the IC50 in experiment [1] and in experiment [2] were 2 nM and 29 nM, respectively.
On the same counts, the results for `CCCCNC(=O)c1ccc(Cc2ccc(CC(=O)O)cc2OC)c(NS(=O)(=O)c2ccc(Cl)cc2Cl)c1` are 2 nM and 6 nM.
For `CCCCNC(=O)c1ccc(Sc2ccc(CC(=O)O)cc2)c(NS(=O)(=O)c2ccc(Cl)cc2Cl)c1`, the IC50 turned out to be 21 nM in experiment [1] and 630 nM in experiment [2].
For `CCCCNC(=O)c1ccc(Oc2ccc3c(CC(=O)O)coc3c2)c(NS(=O)(=O)c2ccc(Cl)cc2Cl)c1`, the IC50 in experiment [1] and in experiment [2] was 5 nM each time.
As for `CCCCNC(=O)c1ccc(S(=O)(=O)c2ccc(CC(=O)O)cc2)c(NS(=O)(=O)c2ccc(Cl)cc2Cl)c1`, the IC50 in experiment [1] is 400 nM; in experiment [2], greater than 10000 nM.
In the case of `CCCc1nc(-c2ccc(Oc3ccc(CC(=O)O)cc3OC)c(NS(=O)(=O)c3ccc(Cl)cc3Cl)c2)n[nH]1`, the IC50 in experiment [1] is 4 nM; in experiment [2] it was 10 nM.
On to `CCCCNC(=O)c1ccc(Oc2ccc3c(CC(=O)O)c[nH]c3c2)c(NS(=O)(=O)c2ccc(Cl)cc2Cl)c1`, for which the IC50 in experiment [1] turned out to be 3 nM; in experiment [2] it was 83 nM.
On to `CCCc1cc(-c2ccc(Oc3ccc(CC(=O)O)cc3OC)c(NS(=O)(=O)c3ccc(Cl)cc3Cl)c2)n[nH]1`, for which the IC50 came to 8 nM in experiment [3], 2 nM in experiment [1], 4 nM in experiment [2] and 46 nM in experiment [6]. Moreover, the results for the Kb in experiment [4] and in experiment [5] were 0.084 nM and 5 nM, respectively.
For the molecule `CCCCNC(=O)c1ccc(Oc2ccc(CC(=O)O)nc2)c(NS(=O)(=O)c2ccc(Cl)cc2Cl)c1`, the IC50 in experiment [1] is 10 nM; in experiment [2], 230 nM.
On the same counts, the results for `CCCCNC(=O)c1ccc([S+]([O-])c2ccc(CC(=O)O)cc2)c(NS(=O)(=O)c2ccc(Cl)cc2Cl)c1` (stereo not drawn) are 660 nM and greater than 10000 nM.
Turning to `CCCCNC(=O)c1ccc(Oc2ccc3c(c2)OCC3CC(=O)O)c(NS(=O)(=O)c2ccc(Cl)cc2Cl)c1` (stereo not drawn), the IC50 in experiment [1] is 580 nM; in experiment [2], 150 nM.
